The term IC50 denotes the concentration that gives 50% inhibition.

Values after ≈ are worked out from the molar mass of the structure shown. Active and inactive are the calls of the source.

Here are results for ten compounds from ChEMBL document CHEMBL1124122, “Protoberberine alkaloids as antimalarials” (J Med Chem, 1988).

The subject of assay [1] is Mus musculus. Nature of the assay: In vivo Mean survival time of Plasmodium berghei parasitized mice dosed at 160 mg/kg. It counts as functional. Summed up:
(§1)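 Mice infected with drug-sensitive Plasmodium berghei strain KBG 173. Result given as T − C: the mean survival time of treated mice beyond that of untreated infected controls. A compound counts as active when T − C is ≥ 6.2 days.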

For assay [2], the system named is Mus musculus. The assay can be described thus: In vivo Mean survival time of Plasmodium berghei parasitized mice dosed at 40 mg/kg. It is filed as functional. Summed up: as §1
Assay [3] relates to Mus musculus. The assay can be described thus: In vivo Mean survival time of Plasmodium berghei parasitized mice dosed at 640 mg/kg; Toxic. It is filed as functional, organism-based. Details: dose 640 mg/kg. An outline of the steps:
(§2)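 Mice were infected with the drug-sensitive P. berghei strain KBG 173 and given the stated dose. T − C is the mean survival time of treated mice beyond that of untreated controls. A compound counts as active only if T − C is ≥ 6.2 days, and toxicity is flagged separately.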

The test system of assay [4] is Plasmodium falciparum. Nature of the assay: In vitro antimalarial activity against Plasmodium falciparum W2. It counts as functional, organism-based. An outline of the steps: (§3)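 Parasite growth inhibition was read out as uptake of tritiated hypoxanthine.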
Assay [5] relates to Plasmodium falciparum. Nature of the assay: (§4) In vitro antimalarial activity against Plasmodium falciparum D6. It counts as functional, organism-based. Summed up:
as §3

The test system of assay [6] is Mus musculus. Nature of the assay: In vivo Mean survival time of Plasmodium berghei parasitized mice dosed at 640 mg/kg. It counts as functional. Summed up: as §1
In assay [7] the test system is Plasmodium falciparum. The description is as §4. It is filed as functional, organism-based. Summed up: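 Parasite growth inhibition read as uptake of tritiated hypoxanthine.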
The source holds these as a separate data set.

In assay [8] the test system is Mus musculus. Nature of the assay: In vivo Mean survival time of Plasmodium berghei parasitized mice dosed at 160 mg/kg; Toxic. It is filed as functional, organism-based. Details: dose 160 mg/kg. Summed up:
as §2

Assay [9] has as its system Plasmodium falciparum. Nature of the assay: In vitro antimalarial activity against Plasmodium falciparum D6. It counts as functional, organism-based. An outline of the steps:
as §3

Assay [10] relates to Mus musculus. Nature of the assay: In vivo Mean survival time of Plasmodium berghei parasitized mice dosed at 160 mg/kg; Not active. It counts as functional, organism-based. Set-up: dose 160 mg/kg. Summed up:
as §2

Assay [11] concerns Mus musculus. The assay can be described thus: In vivo Mean survival time of Plasmodium berghei parasitized mice dosed at 40 mg/kg; Not active. It is filed as functional, organism-based. Set-up: dose 40 mg/kg. Summed up: as §2
For assay [12], the system named is Mus musculus. The assay can be described thus: In vivo Mean survival time of Plasmodium berghei parasitized mice dosed at 640 mg/kg; Not active. It counts as functional, organism-based. Set-up: dose 640 mg/kg. Summed up:
as §2

Turning to `COc1ccc2cc3[n+](cc2c1OC)CCc1cc2c(cc1-3)OCO2.[Cl-]` [BERBERINE CHLORIDE], the values for the T-C in the assay with Mus musculus [1], in the assay with Mus musculus [2] and in the assay with Mus musculus [3] were 1 days, 0.6 days and “Toxic”, respectively. The figures for the IC50 in the assay with Plasmodium falciparum [4] and in the assay with Plasmodium falciparum [5] were 0.148 µg/mL and 0.141 µg/mL, respectively.
In the case of `COc1ccc2c(c1OC)CN1CCc3cc4c(cc3[C@@H]1C2)OCO4` [CANADINE], the T-C in the assay with Mus musculus [1] was determined as 0.1 days; in the assay with Mus musculus [2], 0.1 days; in the assay with Mus musculus [6] it was 0.3 days. Further, the IC50 was found to be 1.74 µg/mL (≈ 5.12 µM) in the assay on Plasmodium falciparum [4] and 0.555 µg/mL (≈ 1.64 µM) in the assay with Plasmodium falciparum [7].
In the case of `COc1ccc2c(c1OC)C[N+]1([O-])CCc3cc4c(cc3C1C2)OCO4` (stereo not given), the T-C with Mus musculus [1] is 0.2 days; in the assay on Mus musculus [2] it was 0 days; with Mus musculus [6] it was 0 days. The results for the IC50 in the assay with Plasmodium falciparum [4] and in the assay on Plasmodium falciparum [7] were 0.558 µg/mL (≈ 1.57 µM) and 0.565 µg/mL (≈ 1.59 µM), respectively.
In the case of `COc1ccc2c(c1OC)CN1CCc3cc4c(cc3C1=C2)OCO4` [DIHYDROBERBERINE], the T-C entry in the assay with Mus musculus [8] is “Toxic”; in the assay with Mus musculus [2], -0.2 days; in the assay on Mus musculus [3], “Toxic”. Moreover, the figures for the concentration for half-maximal inhibition (IC50) in the assay with Plasmodium falciparum [4] and in the assay on Plasmodium falciparum [7] were 0.171 µg/mL (≈ 0.507 µM) and 0.12 µg/mL (≈ 0.356 µM), respectively.
As to `COc1ccc2cc3n(c(=O)c2c1OC)CCc1cc2c(cc1-3)OCO2` [OXYBERBERINE], the T-C in the assay on Mus musculus [1] is 0.5 days; in the assay on Mus musculus [2], 0.1 days; in the assay on Mus musculus [6], 0.3 days. For the same compound, the IC50 in the assay on Plasmodium falciparum [4] is 2.01 µg/mL (≈ 5.71 µM); with Plasmodium falciparum [9] it was 0.557 µg/mL (≈ 1.59 µM).
In the case of `COc1cc2c(cc1O)CC[n+]1cc3c(OC)c(OC)ccc3cc1-2.[Cl-]` [JATRORRHIZINE CHLORIDE], the T-C result in the assay with Mus musculus [10], with Mus musculus [11] and with Mus musculus [12] was “inactive” throughout. Besides, the values for the IC50 in the assay on Plasmodium falciparum [4] and in the assay on Plasmodium falciparum [7] were 1.61 µg/mL and 0.422 µg/mL, respectively.
Consider `COc1ccc2c(OC)c3[n+](cc2c1OC)CCc1cc2c(cc1-3)OCO2`, for which the T-C was -0.2 days in the assay on Mus musculus [1], -0.2 days in the assay on Mus musculus [2] and 0.2 days with Mus musculus [6]. The IC50 in the assay on Plasmodium falciparum [4] was 0.701 µg/mL; with Plasmodium falciparum [9], 0.568 µg/mL.
In the case of `COc1ccc2c(c1OC)C(C#N)N1CCc3cc4c(cc3C1=C2)OCO4` (stereo not given), the T-C entry with Mus musculus [10], in the assay with Mus musculus [11] and in the assay on Mus musculus [12] was “inactive” in each case. Also, the results for the IC50 with Plasmodium falciparum [4] and in the assay with Plasmodium falciparum [9] were 0.143 µg/mL (≈ 0.395 µM) and 0.101 µg/mL (≈ 0.279 µM), respectively.
Consider `COc1cc2c(cc1OC)-c1cc3ccc(OC)c(OC)c3c[n+]1CC2.[Cl-]` [PALMATINE CHLORIDE], for which the T-C entry is “Toxic” in the assay with Mus musculus [8], 0.5 days with Mus musculus [2] and “Toxic” in the assay with Mus musculus [3]. For the same compound, the results for the IC50 in the assay with Plasmodium falciparum [4] and in the assay on Plasmodium falciparum [9] were 0.163 µg/mL and 0.281 µg/mL, respectively.
Turning to `COc1ccc2c(c1OC)C[N+]1(C)CCc3cc4c(cc3C1C2)OCO4.[I-]` (stereo not given), the T-C result in the assay with Mus musculus [10], in the assay with Mus musculus [11] and with Mus musculus [12] was “inactive” throughout. The IC50 came to 1.34 µg/mL with Plasmodium falciparum [4] and 0.97 µg/mL in the assay on Plasmodium falciparum [7].
